What is called IC50 is the point on the concentration scale where inhibition reaches its midpoint. A high value points to lower potency. One may read the NOAEL as the highest dose or exposure tested at which no adverse effect was seen.

The structures appear in SMILES notation. Where only a bound is given, the exact number is not on record here.

The values below come from publication PMC8640676 (Journal of Pesticide Science, 2021).

Data set [1] deals with T1, protoporphyrinogen oxidase (PPO) (Canis lupus familiaris, UniProt A0A8I3Q7Z3).
T1 sequence (A0A8I3Q7Z3 1-480): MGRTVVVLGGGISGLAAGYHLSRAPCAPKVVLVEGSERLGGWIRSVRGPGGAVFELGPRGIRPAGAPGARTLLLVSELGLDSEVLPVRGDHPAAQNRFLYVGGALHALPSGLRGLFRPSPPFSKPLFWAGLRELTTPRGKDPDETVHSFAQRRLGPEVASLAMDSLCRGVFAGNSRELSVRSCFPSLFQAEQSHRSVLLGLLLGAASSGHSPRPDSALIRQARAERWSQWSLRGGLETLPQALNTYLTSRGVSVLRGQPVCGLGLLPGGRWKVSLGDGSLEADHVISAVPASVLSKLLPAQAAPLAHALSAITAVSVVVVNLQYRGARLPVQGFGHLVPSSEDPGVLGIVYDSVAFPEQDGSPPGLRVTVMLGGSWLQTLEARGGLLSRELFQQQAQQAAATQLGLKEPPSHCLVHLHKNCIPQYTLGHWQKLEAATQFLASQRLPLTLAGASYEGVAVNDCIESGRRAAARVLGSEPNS
As to the kind of experiment: PPO-inhibition assay, dog liver mitochondrial fraction. It counts as biochemical. In a few lines: (§1)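 Liver mitochondria came from pooled SD rats and humans, or were freshly kit-isolated from Crl:CD1 mice and TOYO beagles. They were used at 0.2 mg protein/mL in 100 mM Tris-HCl pH 7.5 with 0.1% Triton-X, 1 mM EDTA and 40 mM ascorbate, preincubated 10 min at 37°C, then given 0.5 µM protoporphyrinogen IX. PPIX fluorescence (ex 410/em 630 nm) was read for 60 min at 37°C. Heat-killed mitochondria gave the background, and IC50 came from 4-parameter fits over 3 runs.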

A short description of data set [2]: Toxicokinetics in plasma, rat 90-day study. It counts as in vivo. Conditions: rats, 90-day dietary administration (data not shown).
A short description of data set [3]: In vitro metabolism study in liver microsomes. It counts as in vitro ADME. The conditions noted are these: rat liver microsomes, 10 µM, NADPH, 37°C. For orientation: Liver microsomes are vesicles of endoplasmic reticulum, rich in cytochrome P450 enzymes.
A short description of data set [4]: Incubation of epyrifenacil without microsomal fractions. The class given is in vitro ADME. The conditions noted are these: 30 min of incubation.
The nature of data set [5]: Toxicokinetics in plasma, mouse 90-day study. It counts as in vivo. Conditions: mice, 90-day dietary administration (data not shown).
Data set [6] concerns the target T2, protoporphyrinogen oxidase (PPO) (Homo sapiens, UniProt P50336).
T2 sequence (P50336 1-477): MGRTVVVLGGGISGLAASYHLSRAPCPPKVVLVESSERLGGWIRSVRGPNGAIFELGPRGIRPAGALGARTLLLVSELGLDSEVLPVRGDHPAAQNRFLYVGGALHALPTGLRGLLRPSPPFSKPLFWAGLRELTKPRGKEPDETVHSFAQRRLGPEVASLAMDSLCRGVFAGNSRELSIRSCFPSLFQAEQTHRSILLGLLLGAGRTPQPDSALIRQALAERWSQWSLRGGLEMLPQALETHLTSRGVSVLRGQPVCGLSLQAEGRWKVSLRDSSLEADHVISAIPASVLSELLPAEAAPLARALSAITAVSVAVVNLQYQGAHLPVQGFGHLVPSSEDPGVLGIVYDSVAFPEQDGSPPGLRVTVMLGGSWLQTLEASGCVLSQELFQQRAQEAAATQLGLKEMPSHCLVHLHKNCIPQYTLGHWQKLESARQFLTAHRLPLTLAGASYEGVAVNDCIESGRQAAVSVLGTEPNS
As to the kind of experiment: PPO-inhibition assay, human liver mitochondrial fraction. It counts as biochemical. In a few lines:
as §1

The nature of data set [7]: 90-day subchronic toxicity study with epyrifenacil in rats. The class given is in vivo, rat. The conditions noted are these: Crl:CD(SD), rat, in vivo, oral. In a few lines: (§2)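 Crl:CD(SD) rats, 10 per sex per group, had free access to diet containing 0 (basal diet), 50, 300 or 800 ppm for 90 consecutive days. TK satellite groups held 4 rats per sex. The study was run to test guidelines under GLP.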

For the next data set, the system named is Crl:CD(SD) rats. The data set is described as above. The class given is in vivo, rat. An outline of the steps: as §2
Data set [8] has as its target T3, protoporphyrinogen oxidase (PPO) (Rattus norvegicus, UniProt D3ZVN7).
T3 sequence (D3ZVN7 1-488): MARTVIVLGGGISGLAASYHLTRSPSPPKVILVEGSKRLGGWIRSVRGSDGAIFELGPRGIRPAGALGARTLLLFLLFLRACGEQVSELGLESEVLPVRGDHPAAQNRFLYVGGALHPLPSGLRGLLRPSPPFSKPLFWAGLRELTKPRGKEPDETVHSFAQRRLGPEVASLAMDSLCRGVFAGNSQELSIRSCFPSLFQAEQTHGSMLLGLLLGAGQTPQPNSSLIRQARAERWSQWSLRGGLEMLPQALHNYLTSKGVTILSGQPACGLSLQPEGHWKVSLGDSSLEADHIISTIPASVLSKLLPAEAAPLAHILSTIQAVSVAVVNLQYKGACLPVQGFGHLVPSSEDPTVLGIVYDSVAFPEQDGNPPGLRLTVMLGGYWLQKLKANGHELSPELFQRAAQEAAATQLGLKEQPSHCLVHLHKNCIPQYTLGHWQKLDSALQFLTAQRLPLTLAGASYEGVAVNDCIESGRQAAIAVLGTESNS
As to the kind of experiment: PPO-inhibition assay, rat liver mitochondrial fraction. The class given is biochemical. In a few lines:
as §1

Data set [9] has as its target T4, protoporphyrinogen oxidase (PPO) (Mus musculus, UniProt P51175).
T4 sequence (P51175 1-477): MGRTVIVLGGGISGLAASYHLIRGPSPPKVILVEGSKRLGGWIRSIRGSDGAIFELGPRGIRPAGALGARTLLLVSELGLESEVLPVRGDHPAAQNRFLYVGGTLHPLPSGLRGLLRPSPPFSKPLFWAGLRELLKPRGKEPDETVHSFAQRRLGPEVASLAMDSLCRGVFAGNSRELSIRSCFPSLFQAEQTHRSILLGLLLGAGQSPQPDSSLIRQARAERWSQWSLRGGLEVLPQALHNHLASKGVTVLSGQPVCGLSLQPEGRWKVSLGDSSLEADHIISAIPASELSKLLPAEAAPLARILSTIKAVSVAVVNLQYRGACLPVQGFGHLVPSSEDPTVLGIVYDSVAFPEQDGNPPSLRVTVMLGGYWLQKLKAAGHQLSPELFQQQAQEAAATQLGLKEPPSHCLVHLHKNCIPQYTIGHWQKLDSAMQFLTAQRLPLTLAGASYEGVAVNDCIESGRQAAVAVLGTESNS
As to the kind of experiment: PPO-inhibition assay, mouse liver mitochondrial fraction. The class given is biochemical. An outline of the steps: as §1

Data set [10] can be described thus: In vitro metabolism study in liver microsomes. The class given is in vitro ADME. Conditions: mouse liver microsomes, 10 µM, NADPH, 37°C.
The nature of data set [11]: Toxicokinetics in plasma, dog 90-day study. The conditions noted are these: dog plasma, 90-day oral capsule administration. It counts as in vivo.
Data set [12] can be described thus: 90-day subchronic toxicity study with epyrifenacil in mice. Conditions: Crl:CD1(ICR), mouse, in vivo, oral. It counts as in vivo. An outline of the steps: (§3)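 Crl:CD1(ICR) mice, 10 per sex per group, had free access to diet containing 0 (basal diet), 5, 25 or 100 ppm for 90 consecutive days. TK satellite groups held 24 mice per sex. The study was run to test guidelines under GLP.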

The subject of a further data set is Crl:CD1(ICR) mice. The description is as above. It counts as in vivo. Conditions: mouse, 90-day study. An outline of the steps: as §3
Data set [13] is described as follows: In vitro metabolism study in liver microsomes. The class given is in vitro ADME. Conditions: human liver microsomes, 10 µM, NADPH, 37°C.
Another data set has as its system Beagle dogs. As to the kind of experiment: 90-day subchronic toxicity study with epyrifenacil in dogs. The class given is in vivo, dog. In a few lines: (§4)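 Beagles, 4 per sex per group, were dosed orally with gelatin capsules at 0, 100, 300 or 1000 mg/kg/day for 90 consecutive days. The study was run to test guidelines under GLP.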
Assay in data set [14]: as above
It counts as in vivo, dog. The conditions noted are these: beagle, dog, in vivo, oral. An outline of the steps:
as §4

As for `CCOC(=O)COc1ncccc1Oc1cc(-n2c(=O)cc(C(F)(F)F)n(C)c2=O)c(F)cc1Cl` [epyrifenacil, ethyl[(3-{2-chloro-4-fluoro-5-[3-methyl-2,6-dioxo-4-(trifluoromethyl)-3,6-dihydropyrimidin-1(2H)-yl]phenoxy}pyridin-2-yl)oxy]acetate], the IC50 in data set [1] came to 7.6 ± 0.18 nM; in [6], 10.2 ± 0.66 nM; in data set [8] it was 2.6 ± 0.05 nM; in data set [9], 2.2 ± 0.03 nM. Further, the “Parent epyrifenacil detected in plasma” value in [2] was “no measurable amount”; in data set [5] it was “no measurable amount”; in data set [11], “not more than 0.04 µg/mL”. Also, the “Time within which epyrifenacil almost disappeared” value in data set [3], in data set [10] and in data set [13] was not above 5 min throughout. Besides, the Non-enzymatic degradation result in data set [4] is “did not present any degradants”. The NOAEL at 90 days in [7] (female) is 19 mg/kg/day; in data set [7] (male) it was 3 mg/kg/day; in [12] (female), 4.1 mg/kg/day; in data set [12] (male) it was 0.7 mg/kg/day; in [14] (female), 300 mg/kg/day; in data set [14] (male) it was 100 mg/kg/day. Also, the “NOAEL, fold change vs. corresponding mouse value” in the data set on Crl:CD(SD) rats (female rats vs female mice) is on record as 4.6 fold; with Crl:CD(SD) rats (male rats vs male mice) it was 4.3 fold; in the data set on Beagle dogs (female dogs vs female mice), 73 fold; in the data set on Beagle dogs (male dogs vs male mice) it was 143 fold. Also, the Major adverse findings entry is listed as “Hepatocyte injury caused by porphyrin accumulation, hepatocellular hypertrophy, anemia” in the data set with Crl:CD(SD) rats (rat, 90-day study); “Hepatocyte injury caused by porphyrin accumulation, hepatocellular hypertrophy, anemia” in the data set on Crl:CD1(ICR) mice; “Increased glycogen associated with increased ALP, anemia” in the data set on Beagle dogs (dog, 90-day study).
